Activity calls are given as the source filed them. No cut-off for these calls is given here.
Experiments:
[1] = molecular target: T1, DNA topoisomerase 2-alpha (Homo sapiens, UniProt P11388); test: (§1) Inhibition of 3 nM recombinant human topoisomerase-2alpha catalytic activity expressed in Saccharomyces cerevisiae JEL1 harboring topoisomerase1 deletion mutant assessed as reduction in supercoiled pBR322 DNA relaxation after 4 mins by ethidium bromide staining based agarose gel electrophoresis
In short: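 Topo IIα at 3 nM relaxes negatively supercoiled DNA, with no-enzyme and enzyme-only controls. Supercoiled (form I) and nicked (form II) bands are resolved on gel, and IC50 is estimated from the gels. Gels represent 2-4 independent experiments.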
Target sequence in this assay (P11388 whole entry, looked up, stated change not applied): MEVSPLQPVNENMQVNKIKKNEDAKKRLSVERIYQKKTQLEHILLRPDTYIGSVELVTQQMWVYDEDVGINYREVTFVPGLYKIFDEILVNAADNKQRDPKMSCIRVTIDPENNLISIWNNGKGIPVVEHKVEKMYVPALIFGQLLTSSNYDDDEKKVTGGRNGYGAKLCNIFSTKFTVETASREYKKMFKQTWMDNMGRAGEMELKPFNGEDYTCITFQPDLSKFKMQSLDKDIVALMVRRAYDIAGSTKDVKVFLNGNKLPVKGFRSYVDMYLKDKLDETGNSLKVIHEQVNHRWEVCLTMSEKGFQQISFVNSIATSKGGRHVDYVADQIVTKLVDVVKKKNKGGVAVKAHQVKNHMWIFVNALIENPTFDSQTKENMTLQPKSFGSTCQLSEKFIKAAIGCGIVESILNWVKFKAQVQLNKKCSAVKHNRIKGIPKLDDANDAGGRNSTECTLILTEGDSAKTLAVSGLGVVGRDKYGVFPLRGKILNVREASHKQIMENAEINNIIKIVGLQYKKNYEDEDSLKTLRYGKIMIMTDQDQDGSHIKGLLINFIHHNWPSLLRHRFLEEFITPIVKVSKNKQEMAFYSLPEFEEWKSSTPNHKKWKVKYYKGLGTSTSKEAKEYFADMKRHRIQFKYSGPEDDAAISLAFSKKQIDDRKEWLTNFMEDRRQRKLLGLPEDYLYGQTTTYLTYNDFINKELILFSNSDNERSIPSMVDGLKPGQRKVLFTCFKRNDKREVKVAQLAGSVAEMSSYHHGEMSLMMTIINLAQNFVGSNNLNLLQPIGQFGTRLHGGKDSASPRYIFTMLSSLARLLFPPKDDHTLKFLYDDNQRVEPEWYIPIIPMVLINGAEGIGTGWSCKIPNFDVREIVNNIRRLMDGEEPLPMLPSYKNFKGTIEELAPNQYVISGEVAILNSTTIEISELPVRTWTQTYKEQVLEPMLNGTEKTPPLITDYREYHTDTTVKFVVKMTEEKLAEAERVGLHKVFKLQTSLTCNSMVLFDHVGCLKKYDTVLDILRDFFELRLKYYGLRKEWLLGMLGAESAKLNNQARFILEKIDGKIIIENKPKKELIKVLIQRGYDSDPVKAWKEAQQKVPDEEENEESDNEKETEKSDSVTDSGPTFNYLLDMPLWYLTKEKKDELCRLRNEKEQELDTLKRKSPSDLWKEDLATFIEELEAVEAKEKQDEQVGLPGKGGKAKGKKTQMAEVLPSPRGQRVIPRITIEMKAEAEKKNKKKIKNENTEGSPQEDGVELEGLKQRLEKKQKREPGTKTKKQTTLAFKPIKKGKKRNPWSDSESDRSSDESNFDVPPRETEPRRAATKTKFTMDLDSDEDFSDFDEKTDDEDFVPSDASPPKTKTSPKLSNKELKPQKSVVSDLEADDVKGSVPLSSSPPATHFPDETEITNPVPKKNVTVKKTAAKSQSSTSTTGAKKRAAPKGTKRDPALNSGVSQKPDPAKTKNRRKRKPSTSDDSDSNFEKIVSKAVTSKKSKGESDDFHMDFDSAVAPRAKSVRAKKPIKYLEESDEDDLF

[2] = molecular target: T1, DNA topoisomerase 2-alpha; test: Ratio of IC50 for recombinant human topoisomerase-2alpha expressed in Saccharomyces cerevisiae JEL1 harboring topoisomerase1 deletion mutant assessed as enzyme-mediated decatenation of kinetoplast DNA to IC50 for recombinant human topoisomerase-2alpha catalytic activity expressed in Saccharomyces cerevisiae JEL1 harboring topoisomerase1 deletion mutant assessed as reduction in supercoiled pBR322 DNA relaxation
Target sequence in this assay (P11388 whole entry): as the sequence (P11388 whole entry, looked up, stated change not applied) above

[3] = molecular target: T1, DNA topoisomerase 2-alpha; test: as §1, with “of” for “of 3 nM”, “at 10 uM in presence of spermine” for “after 4 mins”
In short: (§2)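 Negatively supercoiled plasmid relaxed by 3 nM topoisomerase IIα with polyamine (spermidine or spermine) added. Controls were DNA without enzyme and enzyme without inhibitor. Products resolved on gels with supercoiled (form I) and nicked (form II) markers, then quantified. Error bars are standard error of the mean for 2 independent experiments.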
Target sequence in this assay (P11388 whole entry): as the sequence (P11388 whole entry, looked up, stated change not applied) above

[4] = molecular target: T1, DNA topoisomerase 2-alpha; test: (§3) Poison activity at recombinant human topoisomerase-2alpha expressed in Saccharomyces cerevisiae JEL1 harboring topoisomerase1 deletion mutant assessed as enzyme-mediated supercoiled pBR322 cleavable complex formation at 2.5 to 100 uM after 6 mins by ethidium bromide staining based agarose gel electrophoresis
In short: (§4)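 Double-strand DNA cleavage by topo IIα (150 nM) on negatively supercoiled DNA, tested at 2.5, 10, 50 and 100 µM (one compound only up to 10 µM). Linear form III is resolved from forms I and II on ethidium-stained gels. Cleavage is normalised to the no-drug control set to 1, with 100 µM etoposide as reference. SD of 2-3 independent experiments.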
Target sequence in this assay (P11388 whole entry): as the sequence (P11388 whole entry, looked up, stated change not applied) above

[5] = molecular target: T1, DNA topoisomerase 2-alpha; test: as §1, with “of 150” for “of 3”, “relaxation at 10 uM” for “relaxation”
In short: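 Control relaxation run at high enzyme (150 nM topo IIα) to match the cleavage assay. Negatively supercoiled DNA substrate, with no-enzyme and enzyme-only controls, read on gel.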
Target sequence in this assay (P11388 whole entry): as the sequence (P11388 whole entry, looked up, stated change not applied) above

[6] = molecular target: T1, DNA topoisomerase 2-alpha; test: as §1, with “of” for “of 3 nM”, “at 10 uM in presence of spermidine” for “after 4 mins”; in short: as §2
Target sequence in this assay (P11388 whole entry): as the sequence (P11388 whole entry, looked up, stated change not applied) above

[7] = molecular target: T1, DNA topoisomerase 2-alpha; test: as §3, with “Inhibition of” for “Poison activity at”, “up” for “at 2.5”, “10” for “100”, “in presence of CaCl2” for “after 6 mins”
In short: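 Cleavage reactions contain CaCl2, which raises baseline topo IIα DNA cleavage about 10- to 15-fold. Enzyme at 150 nM with negatively supercoiled DNA. Xanthones are tested up to 10 µM, with no-enzyme and enzyme-only controls.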
Target sequence in this assay (P11388 whole entry): as the sequence (P11388 whole entry, looked up, stated change not applied) above

[8] = molecular target: T1, DNA topoisomerase 2-alpha; test: as §1, with “relaxation at 10 uM” for “relaxation”
In short: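 Relaxation of negatively supercoiled plasmid by 3 nM topoisomerase IIα was read from gel mobility (supercoiled form I vs nicked form II). Controls were DNA without enzyme and enzyme-treated DNA without compound. Gels are representative of 2-4 independent experiments.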

[9] = molecular target: T1, DNA topoisomerase 2-alpha; test: as §1, with “of 150” for “of 3”, “in enzyme-mediated relaxed” for “in supercoiled”, “DNA strand passage” for “DNA relaxation”, “after 2” for “after 4”, “mins in presence of APP(NH)P” for “mins”
In short: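 Topo IIα at 150 nM with relaxed DNA as substrate, ATP replaced by the non-hydrolysable analogue APP(NH)P, so only events up to strand passage are scored. Catenated DNA is read at the gel origin against relaxed DNA bands, with no-enzyme and enzyme-only controls. Gels represent at least 3 independent experiments.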
Target sequence in this assay (P11388 whole entry, looked up, stated change not applied): as above

[10] = molecular target: T1, DNA topoisomerase 2-alpha; test: Inhibition of recombinant human topoisomerase-2alpha expressed in Saccharomyces cerevisiae JEL1 harboring topoisomerase1 deletion mutant assessed as reduction in etoposide induced enzyme-mediated DNA cleavage up to 100 uM by ethidium bromide staining based agarose gel electrophoresis
In short: (§5)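 Competition assay: 5-100 µM xanthone (one compound only up to 10 µM, for solubility) is added with 100 µM etoposide. Enzyme double-strand break levels are expressed relative to etoposide alone, set to 100%. Mean ± SD of 2-3 independent experiments.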

[11] = molecular target: T1, DNA topoisomerase 2-alpha; test: Inhibition of recombinant human topoisomerase-2alpha expressed in Saccharomyces cerevisiae JEL1 harboring topoisomerase1 deletion mutant assessed as reduction in enzyme-mediated [gamma32P]ATP hydrolysis using relaxed pBR322 DNA as substrate after 8 mins
Target sequence in this assay (P11388 whole entry, looked up, stated change not applied): as above

[12] = molecular target: T1, DNA topoisomerase 2-alpha; test: Inhibition of recombinant human topoisomerase-2alpha expressed in Saccharomyces cerevisiae JEL1 harboring topoisomerase1 deletion mutant assessed as reduction in enzyme-mediated [gamma32P]ATP hydrolysis up to 50 uM after 8 mins
[13] = Solubility of the compound in Tris-HCl at pH 7.9 at 50 to 100 uM; assay type: physicochemical; settings: buffer, pH 7.9, 100 µM
[14] = molecular target: T1, DNA topoisomerase 2-alpha; test: as §3, with “up” for “at 2.5”, “10” for “100”; in short: as §4
[15] = molecular target: T1, DNA topoisomerase 2-alpha; test: Inhibition of recombinant human topoisomerase-2alpha expressed in Saccharomyces cerevisiae JEL1 harboring topoisomerase1 deletion mutant assessed as reduction in etoposide induced enzyme-mediated DNA cleavage up to 10 uM by ethidium bromide staining based agarose gel electrophoresis; in short: as §5

## NCCCNCCCCNCCCN [SPERMINE]
[1]
  IC50: > 1000 µM

## O=c1c2ccccc2oc2cc(O)cc(O)c12
[2]
  Ratio IC50: 2 to 3
[3]
  inhibition: inactive
[4]
  Activity: inactive
[5]
  inhibition: inactive
[6]
  inhibition: inactive
[7]
  inhibition: inactive
[1]
  IC50: ≥ 100 µM
[8]
  inhibition: inactive

## NCCCCNCCCNCC(O)COc1cc(O)c2c(=O)c3ccccc3oc2c1 (stereo not given)
[2]
  Ratio IC50: 2 to 3
[4]
  Activity: inactive
[5]
  inhibition: Active
[9]
  IC50: < 10 µM
[10]
  inhibition: Active
[7]
  inhibition: inactive
[11]
  IC50: 10 µM
[12]
  inhibition: inactive

## NCCCCNCC(O)COc1cc(O)c2c(=O)c3ccccc3oc2c1 (stereo not given)
[4]
  Activity: inactive
[1]
  IC50: 2.5 to 5 µM

## NCCCCNCCCN [SPERMIDINE]
[1]
  IC50: > 1000 µM

## CCCCNCC(O)COc1cc(O)c2c(=O)c3ccccc3oc2c1 (stereo not given)
[4]
  Activity: inactive
[1]
  IC50: 100 µM

## NCCCNCC(O)COc1cc(O)c2c(=O)c3ccccc3oc2c1 (stereo not given)
[2]
  Ratio IC50: 2 to 3
[4]
  Activity: inactive
[5]
  inhibition: Active
[10]
  inhibition: Active
[7]
  inhibition: inactive
[1]
  IC50: 1 µM

## Cl.Cl.Cl.Cl.NCCCNCCCCNCCCNCC(O)COc1cc(O)c2c(=O)c3ccccc3oc2c1 (stereo not given)
[2]
  Ratio IC50: 2 to 3
[5]
  inhibition: Active
[9]
  IC50: < 10 µM
[7]
  inhibition: inactive
[13]
  solubility: Insoluble
[14]
  Activity: inactive
[15]
  inhibition: Active

Reference: ChEMBL document CHEMBL4043227, “Novel xanthone-polyamine conjugates as catalytic inhibitors of human topoisomerase IIα” (Bioorg Med Chem Lett, 2017)
